# Published values of several laboratories.
# Each line is one published result; the experiments were not run side by side.
# RAF1: RAF proto-oncogene serine/threonine-protein kinase (RAF1, Homo sapiens, UniProt P04049)
# RAF1 Y340D/Y341D: RAF proto-oncogene serine/threonine-protein kinase (RAF1, Homo sapiens, UniProt P04049, Y340D/Y341D)
SMILES,target,effect on,action,technique,concentration,measurement,value
Nc1ncc(-c2nc(N3CCOCC3)nc(N3CCOCC3)n2)c(C(F)F)n1,RAF1,binding,,competition with immobilised ligand,10 µM,remaining binding,98%
CC(C)(C)c1cc(C=C(C#N)C#N)cc(Br)c1O,RAF1,enzyme activity,inhibitor,,0.5 µM,remaining activity,104%
Cn1cncc1[C@](O)(COc1ccc(C#N)cc1-c1ccc(OC(F)(F)F)cc1)c1ccc(C#N)cc1,RAF1,cell-free assay,,competition with immobilised ligand,1 µM,remaining binding,100%
O=c1[nH]c2ccccc2n1C1CCN(Cc2ccc(-c3[nH]c4cc5ncnc5cc4nc3-c3ccccc3)cc2)CC1,RAF1,cell-free assay,,,0.5 µM,remaining signal,94.7%
C#Cc1n[nH]c2c(-c3cn([C@@H](C)c4ccccc4)c(=O)[nH]c3=O)cc(F)cc12,RAF1 Y340D/Y341D,enzyme activity,inhibitor,,0.1 µM,inhibition,4.4%
Cn1cc(-c2cccc(N3CCc4c(sc5c4CC(C)(C)C5)C3=O)c2CO)cc(Nc2ccncn2)c1=O,RAF1 Y340D/Y341D,enzyme activity,inhibitor,,1 µM,inhibition,10%
C#Cc1n[nH]c2c(-c3cn(C(C)c4ccccn4)c(=O)[nH]c3=O)cc(F)cc12 (stereo not shown),RAF1 Y340D/Y341D,enzyme activity,inhibitor,,1 µM,inhibition,15.5%
Cn1cc(-c2cc(F)cc(N3CCn4c(cc5c4CCCC5)C3=O)c2CO)cc(Nc2ccc(N3CCN(C4COC4)CC3)cn2)c1=O,RAF1 Y340D/Y341D,enzyme activity,inhibitor,,0.1 µM,inhibition,5%
COc1ncccc1-c1cnn2ccc(N3CCN(C(=O)OC(C)C)CC3)nc12,RAF1,binding,,competition with immobilised ligand,1 µM,remaining binding,60%
Cc1nn(C)cc1-c1nc2c(N3CCN(Cc4ccc(Cl)cc4)CC3)c(Cl)cnc2[nH]1,RAF1,binding,,competition with immobilised ligand,1 µM,remaining binding,69%
